Assay [1] has as its target T1, Fibroblast growth factor receptor 1 (Homo sapiens, UniProt P11362). The experiment in a line: Inhibition of FGFR1 using poly(Glu-Tyr)4:1 as substrate after 60 mins by ELISA. Background: In an ELISA, binding on a coated surface is turned into a signal by an enzyme label.
Assay [2] addresses Fibroblast growth factor receptor 2 (Homo sapiens, UniProt P21802). Kind of assay: Inhibition of FGFR2 using poly(Glu-Tyr)4:1 as substrate after 60 mins by ELISA. Put shortly: (§1)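 Wells precoated with 20 μg/mL poly(Glu,Tyr)4:1. Detected with PY99 anti-phosphotyrosine, then HRP anti-mouse IgG and o-phenylenediamine/H2O2; stopped with H2SO4, A490. Duplicates per concentration; IC50 from inhibition curves, at least three independent tests.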

For assay [3], the target named is Vascular endothelial growth factor receptor 2 (Homo sapiens, UniProt P35968). The experiment in a line: Inhibition of VEGFR2 expressed in Bac-to-Bac Baculovirus expression system using poly(Glu-Tyr)4:1 as substrate after 60 mins by ELISA. Put shortly: as §1
In assay [4] the target is Macrophage-stimulating protein receptor (Homo sapiens, UniProt Q04912). Kind of assay: Inhibition of RON expressed in Bac-to-Bac Baculovirus expression system using poly(Glu-Tyr)4:1 as substrate after 60 mins by ELISA. Put shortly: as §1
The test system of a further assay is BXPC-3. The experiment in a line: Antiproliferative activity against human BxPC3 cells expressing FGFR after 72 hrs by SRB assay. In kind it is functional, cell-based. The following applies: BXPC-3, 72 h. Summed up: (§2)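 Cells seeded and grown 24 h, then exposed to increasing compound concentrations for 72 h without medium change. Fixed with cold 10% TCA 1 h at 4 °C, stained 15 min with 4 mg/mL SRB in 1% acetic acid, rinsed, dye dissolved in 10 mM Tris base, A515 read. Inhibition = (1 − A515treated/A515control)×100; IC50 by Logit method from at least three independent tests.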
A general note: In SRB staining, fixed cells bind dye roughly in proportion to their protein.

The test system of a further assay is WI-38. The experiment in a line: Antiproliferative activity against human WI38 cells expressing FGFR after 72 hrs by SRB assay. In kind it is cell-based. The note with it: WI-38, 72 h. Summed up:
as §2

In assay [5] the target is Fibroblast growth factor receptor 4 (Homo sapiens, UniProt P22455). Kind of assay: Inhibition of FGFR4 using poly(Glu-Tyr)4:1 as substrate after 60 mins by ELISA. Summed up: as §1
In assay [6] the target is Proto-oncogene tyrosine-protein kinase receptor Ret (Homo sapiens, UniProt P07949). Kind of assay: Inhibition of RET expressed in Bac-to-Bac Baculovirus expression system using poly(Glu-Tyr)4:1 as substrate after 60 mins by ELISA. Put shortly: as §1
The target of assay [7] is Insulin-like growth factor 1 receptor (Homo sapiens, UniProt P08069). Kind of assay: Inhibition of IGF1R expressed in Bac-to-Bac Baculovirus expression system using poly(Glu-Tyr)4:1 as substrate after 60 mins by ELISA. Summed up: as §1
A further assay has as its target Ephrin type-A receptor 2 (Homo sapiens, UniProt P29317). Kind of assay: Inhibition of EphA2 expressed in Bac-to-Bac Baculovirus expression system using poly(Glu-Tyr)4:1 as substrate after 60 mins by ELISA. Summed up:
as §1

In assay [8] the target is Proto-oncogene tyrosine-protein kinase Src (Homo sapiens, UniProt P12931). The experiment in a line: Inhibition of c-Src expressed in Bac-to-Bac Baculovirus expression system using poly(Glu-Tyr)4:1 as substrate after 60 mins by ELISA. Put shortly: as §1
Assay [9] has as its target T1, Fibroblast growth factor receptor 1. Kind of assay: Inhibition of FGFR1 in human BxPC3 cells assessed as reduction of Erk1/2 phosphorylation after 12 hrs by Western blot analysis. In kind it is cell-based. The following applies: BXPC-3. Summed up:
(§3)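 BxPC3 cells plated at 3 × 10^5 per well, serum-starved 24 h, then treated 12 h with compound (1.25, 2.5, 5, 10 μM). Whole-cell lysates run on 10% SDS-PAGE and immunoblotted for phospho-FGFR1 (Tyr653/654), phospho-Erk1/2 (T202/Y204), phospho-Akt and totals, with GAPDH loading control.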
Target sequence in this assay (P11362 22-822 limits assumed): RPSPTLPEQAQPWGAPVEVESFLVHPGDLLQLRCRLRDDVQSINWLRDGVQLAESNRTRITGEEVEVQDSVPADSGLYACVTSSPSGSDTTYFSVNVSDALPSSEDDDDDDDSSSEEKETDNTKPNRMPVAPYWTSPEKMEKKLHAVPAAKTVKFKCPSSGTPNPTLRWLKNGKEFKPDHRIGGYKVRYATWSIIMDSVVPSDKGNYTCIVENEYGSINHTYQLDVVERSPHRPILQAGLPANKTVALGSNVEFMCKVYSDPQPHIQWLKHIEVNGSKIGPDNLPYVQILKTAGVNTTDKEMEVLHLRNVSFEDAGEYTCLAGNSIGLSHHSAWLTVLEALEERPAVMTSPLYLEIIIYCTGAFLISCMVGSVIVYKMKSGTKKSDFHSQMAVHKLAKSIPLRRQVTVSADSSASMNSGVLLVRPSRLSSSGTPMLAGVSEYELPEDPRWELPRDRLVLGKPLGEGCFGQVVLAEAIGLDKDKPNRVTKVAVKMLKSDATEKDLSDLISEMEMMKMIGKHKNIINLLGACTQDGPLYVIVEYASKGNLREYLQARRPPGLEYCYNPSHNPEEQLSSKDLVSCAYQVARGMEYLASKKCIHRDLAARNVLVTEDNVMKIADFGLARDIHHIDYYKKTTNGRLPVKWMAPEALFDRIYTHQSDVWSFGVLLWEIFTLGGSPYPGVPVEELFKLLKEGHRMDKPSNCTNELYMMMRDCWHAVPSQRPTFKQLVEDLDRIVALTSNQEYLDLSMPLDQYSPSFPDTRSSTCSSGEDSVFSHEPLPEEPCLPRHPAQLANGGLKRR
A general note: In western blotting, separated proteins are transferred to a membrane and probed.

Assay [10] deals with Vascular endothelial growth factor receptor 1 (Homo sapiens, UniProt P17948). Kind of assay: Inhibition of VEGFR1 using poly(Glu-Tyr)4:1 as substrate measured after 60 mins by ELISA. Put shortly: as §1
The target in assay [11] is T1, Fibroblast growth factor receptor 1. The experiment in a line: Inhibition of FGFR1 in human BxPC3 cells assessed as reduction of Akt phosphorylation at 10 uM after 12 hrs by Western blot analysis. The class given is cell-based. The note with it: BXPC-3. Summed up:
as §3
Target sequence in this assay (P11362 22-822 limits assumed): as above

In assay [12] the target is Platelet-derived growth factor receptor beta (Homo sapiens, UniProt P09619). Kind of assay: Inhibition of PDGFRbeta using poly(Glu-Tyr)4:1 as substrate after 60 mins by ELISA. Put shortly:
as §1

For assay [13], the target named is Tyrosine-protein kinase ABL1 (Homo sapiens, UniProt P00519). Kind of assay: Inhibition of Abl using poly(Glu-Tyr)4:1 as substrate after 60 mins by ELISA. Put shortly: as §1
Assay [14] addresses Platelet-derived growth factor receptor alpha (Homo sapiens, UniProt P16234). Kind of assay: Inhibition of PDGFRalpha using poly(Glu-Tyr)4:1 as substrate after 60 mins by ELISA. Summed up: as §1
Assay [15] deals with Fibroblast growth factor receptor 3 (Homo sapiens, UniProt P22607). Kind of assay: Inhibition of FGFR3 using poly(Glu-Tyr)4:1 as substrate after 60 mins by ELISA. Summed up: as §1
For the next assay, the target named is T2, Ephrin type-B receptor 2 (Homo sapiens, UniProt P29323).
T2 sequence (P29323 whole entry): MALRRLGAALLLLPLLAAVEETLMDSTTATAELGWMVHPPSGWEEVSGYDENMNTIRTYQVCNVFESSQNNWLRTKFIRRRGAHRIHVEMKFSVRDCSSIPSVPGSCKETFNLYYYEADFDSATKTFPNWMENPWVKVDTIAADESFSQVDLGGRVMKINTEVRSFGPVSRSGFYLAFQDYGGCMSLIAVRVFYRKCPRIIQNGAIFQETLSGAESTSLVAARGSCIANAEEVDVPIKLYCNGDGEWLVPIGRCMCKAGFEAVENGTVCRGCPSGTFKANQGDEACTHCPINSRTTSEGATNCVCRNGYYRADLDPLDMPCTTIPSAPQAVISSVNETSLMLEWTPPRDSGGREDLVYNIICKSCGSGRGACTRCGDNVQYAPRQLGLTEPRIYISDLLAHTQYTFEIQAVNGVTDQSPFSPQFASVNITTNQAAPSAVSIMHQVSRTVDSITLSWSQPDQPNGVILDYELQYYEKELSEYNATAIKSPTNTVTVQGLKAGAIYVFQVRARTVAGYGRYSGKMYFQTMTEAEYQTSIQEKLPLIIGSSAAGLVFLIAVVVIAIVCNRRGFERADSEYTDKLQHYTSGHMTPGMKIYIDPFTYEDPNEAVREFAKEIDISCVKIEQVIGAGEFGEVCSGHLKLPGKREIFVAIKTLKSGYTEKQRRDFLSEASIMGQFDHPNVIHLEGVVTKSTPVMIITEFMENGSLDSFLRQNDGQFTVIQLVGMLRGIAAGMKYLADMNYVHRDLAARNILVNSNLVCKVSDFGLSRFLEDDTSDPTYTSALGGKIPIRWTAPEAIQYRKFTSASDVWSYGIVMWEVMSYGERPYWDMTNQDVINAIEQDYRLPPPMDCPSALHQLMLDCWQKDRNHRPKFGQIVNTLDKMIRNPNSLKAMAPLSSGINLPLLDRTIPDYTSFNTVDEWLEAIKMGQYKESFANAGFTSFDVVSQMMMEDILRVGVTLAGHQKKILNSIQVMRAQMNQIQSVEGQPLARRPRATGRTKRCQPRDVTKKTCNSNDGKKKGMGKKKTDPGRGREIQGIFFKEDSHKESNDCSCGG
The experiment in a line: Inhibition of EphB2 expressed in Bac-to-Bac Baculovirus expression system using poly(Glu-Tyr)4:1 as substrate after 60 mins by ELISA. Put shortly:
as §1

Assay [16] concerns the target T1, Fibroblast growth factor receptor 1. The experiment in a line: Inhibition of FGFR1 in human BxPC3 cells assessed as reduction of Erk1/2 phosphorylation at 10 uM after 12 hrs by Western blot analysis. In kind it is cell-based. The following applies: BXPC-3. Summed up: as §3
Target sequence in this assay (P11362 22-822 limits assumed): as the sequence (P11362 22-822 limits assumed) above
The test system of a further assay is T-24. The experiment in a line: Antiproliferative activity against human T24 cells expressing FGFR after 72 hrs by SRB assay. In kind it is functional, cell-based. The note with it: T-24, 72 h. Summed up:
as §2

Assay [17] concerns the target Mast/stem cell growth factor receptor Kit (Homo sapiens, UniProt P10721). The experiment in a line: Inhibition of c-kit expressed in Bac-to-Bac Baculovirus expression system using poly(Glu-Tyr)4:1 as substrate after 60 mins by ELISA. Summed up:
as §1

Activity calls are given as the source filed them. The calls are words filed in the database; no cut-off is given here.

Sequence of Insulin-like growth factor 1 receptor (P08069 31-736 limits assumed): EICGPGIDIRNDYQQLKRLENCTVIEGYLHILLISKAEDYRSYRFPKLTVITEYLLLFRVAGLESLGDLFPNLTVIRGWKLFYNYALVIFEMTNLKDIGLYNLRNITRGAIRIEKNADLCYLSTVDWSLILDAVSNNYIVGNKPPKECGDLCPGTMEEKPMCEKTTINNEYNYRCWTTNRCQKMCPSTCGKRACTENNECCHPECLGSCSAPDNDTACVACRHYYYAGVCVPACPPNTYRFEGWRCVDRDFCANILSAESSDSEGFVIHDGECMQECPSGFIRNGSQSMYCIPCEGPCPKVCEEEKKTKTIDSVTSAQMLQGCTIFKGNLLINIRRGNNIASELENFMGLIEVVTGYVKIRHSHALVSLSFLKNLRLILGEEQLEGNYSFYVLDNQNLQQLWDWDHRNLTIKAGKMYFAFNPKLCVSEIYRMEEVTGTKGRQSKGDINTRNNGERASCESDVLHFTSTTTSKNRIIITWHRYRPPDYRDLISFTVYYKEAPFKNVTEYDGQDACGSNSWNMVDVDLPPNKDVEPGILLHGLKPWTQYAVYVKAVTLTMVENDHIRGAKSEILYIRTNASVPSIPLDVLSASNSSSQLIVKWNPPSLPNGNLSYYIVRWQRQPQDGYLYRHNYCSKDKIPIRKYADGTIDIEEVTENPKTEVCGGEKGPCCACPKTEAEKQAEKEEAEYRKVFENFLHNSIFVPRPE
Sequence of Insulin-like growth factor 1 receptor (P08069 741-1367 limits assumed): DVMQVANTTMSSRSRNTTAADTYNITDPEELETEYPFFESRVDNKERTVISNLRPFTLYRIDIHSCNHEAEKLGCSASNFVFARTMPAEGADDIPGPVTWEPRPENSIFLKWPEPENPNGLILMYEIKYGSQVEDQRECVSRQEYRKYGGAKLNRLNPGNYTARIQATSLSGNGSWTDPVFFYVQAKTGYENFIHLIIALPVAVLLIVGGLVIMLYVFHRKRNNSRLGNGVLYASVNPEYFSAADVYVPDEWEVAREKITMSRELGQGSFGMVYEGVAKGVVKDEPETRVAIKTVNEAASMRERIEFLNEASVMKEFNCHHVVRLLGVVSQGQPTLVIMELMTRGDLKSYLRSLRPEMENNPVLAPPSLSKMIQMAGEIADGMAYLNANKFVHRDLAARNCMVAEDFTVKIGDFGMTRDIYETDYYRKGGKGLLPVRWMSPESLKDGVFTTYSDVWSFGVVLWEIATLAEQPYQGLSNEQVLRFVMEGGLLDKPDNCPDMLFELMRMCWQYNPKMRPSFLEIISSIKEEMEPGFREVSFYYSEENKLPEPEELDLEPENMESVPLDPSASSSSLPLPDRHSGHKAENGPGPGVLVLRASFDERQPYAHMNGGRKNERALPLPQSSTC
Sequence of Fibroblast growth factor receptor 4 (P22455 whole entry): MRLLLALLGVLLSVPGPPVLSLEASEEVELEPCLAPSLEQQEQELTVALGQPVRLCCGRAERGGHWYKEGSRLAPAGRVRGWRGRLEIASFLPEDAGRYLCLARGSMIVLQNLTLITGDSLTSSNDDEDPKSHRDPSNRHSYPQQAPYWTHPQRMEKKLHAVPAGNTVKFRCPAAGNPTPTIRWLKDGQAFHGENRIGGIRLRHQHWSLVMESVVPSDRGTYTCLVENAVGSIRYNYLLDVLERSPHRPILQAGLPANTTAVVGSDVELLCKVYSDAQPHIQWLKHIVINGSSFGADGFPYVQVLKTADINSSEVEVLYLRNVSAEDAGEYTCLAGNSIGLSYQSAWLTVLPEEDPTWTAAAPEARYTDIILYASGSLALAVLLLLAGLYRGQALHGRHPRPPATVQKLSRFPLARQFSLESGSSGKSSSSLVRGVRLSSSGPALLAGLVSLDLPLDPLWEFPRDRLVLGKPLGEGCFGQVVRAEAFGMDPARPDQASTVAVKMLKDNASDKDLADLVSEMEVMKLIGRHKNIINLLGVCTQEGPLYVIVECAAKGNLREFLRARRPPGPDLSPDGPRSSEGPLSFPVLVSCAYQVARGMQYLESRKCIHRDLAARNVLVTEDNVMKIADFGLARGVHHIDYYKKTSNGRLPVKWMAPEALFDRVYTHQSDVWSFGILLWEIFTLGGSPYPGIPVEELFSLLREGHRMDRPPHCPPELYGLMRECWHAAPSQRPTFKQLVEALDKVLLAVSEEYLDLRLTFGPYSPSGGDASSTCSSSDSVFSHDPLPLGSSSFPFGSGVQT
Sequence of Proto-oncogene tyrosine-protein kinase receptor Ret (P07949 whole entry): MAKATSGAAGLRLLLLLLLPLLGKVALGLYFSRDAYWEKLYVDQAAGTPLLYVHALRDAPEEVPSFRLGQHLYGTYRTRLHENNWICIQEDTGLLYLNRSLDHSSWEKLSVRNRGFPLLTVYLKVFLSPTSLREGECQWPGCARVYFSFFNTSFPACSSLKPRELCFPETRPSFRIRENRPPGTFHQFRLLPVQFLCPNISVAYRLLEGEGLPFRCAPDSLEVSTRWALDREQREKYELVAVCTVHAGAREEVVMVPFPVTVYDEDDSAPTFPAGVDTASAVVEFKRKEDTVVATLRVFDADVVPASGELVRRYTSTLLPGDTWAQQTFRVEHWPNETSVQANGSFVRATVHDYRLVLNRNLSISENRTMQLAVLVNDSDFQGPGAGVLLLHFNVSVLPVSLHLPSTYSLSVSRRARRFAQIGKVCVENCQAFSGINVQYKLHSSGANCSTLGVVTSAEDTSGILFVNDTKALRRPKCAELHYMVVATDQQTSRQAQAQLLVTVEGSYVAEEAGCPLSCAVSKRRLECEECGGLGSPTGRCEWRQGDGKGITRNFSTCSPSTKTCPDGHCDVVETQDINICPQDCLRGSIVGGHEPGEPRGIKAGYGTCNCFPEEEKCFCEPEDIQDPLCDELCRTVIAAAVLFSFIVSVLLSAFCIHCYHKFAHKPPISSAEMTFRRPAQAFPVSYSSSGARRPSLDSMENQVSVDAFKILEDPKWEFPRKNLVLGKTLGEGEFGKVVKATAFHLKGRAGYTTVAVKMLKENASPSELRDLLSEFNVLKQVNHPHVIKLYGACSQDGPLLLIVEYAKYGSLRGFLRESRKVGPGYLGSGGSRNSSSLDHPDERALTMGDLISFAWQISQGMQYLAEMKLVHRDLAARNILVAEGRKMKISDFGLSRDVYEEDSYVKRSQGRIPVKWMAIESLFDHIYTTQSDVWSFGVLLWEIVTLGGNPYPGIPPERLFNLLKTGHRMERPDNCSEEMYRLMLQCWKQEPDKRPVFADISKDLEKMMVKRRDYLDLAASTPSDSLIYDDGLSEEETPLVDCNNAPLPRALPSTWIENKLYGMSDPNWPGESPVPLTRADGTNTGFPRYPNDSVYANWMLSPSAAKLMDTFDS
Sequence of Fibroblast growth factor receptor 3 (P22607 whole entry): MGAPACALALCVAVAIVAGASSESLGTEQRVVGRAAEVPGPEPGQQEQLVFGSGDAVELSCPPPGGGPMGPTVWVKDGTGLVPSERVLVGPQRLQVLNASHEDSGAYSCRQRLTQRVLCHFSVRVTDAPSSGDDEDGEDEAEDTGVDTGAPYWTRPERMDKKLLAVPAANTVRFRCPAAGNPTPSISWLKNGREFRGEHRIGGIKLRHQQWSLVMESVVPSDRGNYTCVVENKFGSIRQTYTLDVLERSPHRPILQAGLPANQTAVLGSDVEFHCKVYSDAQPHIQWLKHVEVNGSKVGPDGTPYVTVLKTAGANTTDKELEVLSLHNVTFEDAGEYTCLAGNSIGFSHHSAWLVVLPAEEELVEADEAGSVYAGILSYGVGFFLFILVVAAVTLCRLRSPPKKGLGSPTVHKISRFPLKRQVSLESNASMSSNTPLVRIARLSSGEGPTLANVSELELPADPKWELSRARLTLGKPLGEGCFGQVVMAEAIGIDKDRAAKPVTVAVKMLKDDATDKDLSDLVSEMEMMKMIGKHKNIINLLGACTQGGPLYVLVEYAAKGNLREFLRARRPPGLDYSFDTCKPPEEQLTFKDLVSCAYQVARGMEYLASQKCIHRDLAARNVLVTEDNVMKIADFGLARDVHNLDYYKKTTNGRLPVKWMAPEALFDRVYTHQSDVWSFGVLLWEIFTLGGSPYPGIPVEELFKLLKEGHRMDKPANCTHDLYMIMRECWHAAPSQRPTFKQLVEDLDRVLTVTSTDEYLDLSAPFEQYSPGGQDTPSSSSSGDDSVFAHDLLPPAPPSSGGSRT

For `CCOC(=O)C1=C2C(=NC1=O)c1cccc3cccc2c13`, the IC50 (in general, the point on the concentration scale where inhibition reaches its midpoint) in assay [1] was 74 nM; in [2], above 10 µM; in assay [3], above 10 µM; in [4] it was above 10 µM; with BXPC-3 it was 4.7 µM; in the assay with WI-38 it was 6.2 µM. Besides, the IC50 was above 10 µM in assay [5]; above 10 µM in [6]; above 10 µM in [7]; above 10 µM against Ephrin type-A receptor 2; above 10 µM in [8]; 3.2 µM in assay [10]. The IC50 in [12] was above 10 µM; in assay [13], above 10 µM; in assay [14] it was above 10 µM; in [15] it was 4.6 µM; at Ephrin type-B receptor 2, above 10 µM; with T-24, 2900 nM. For the same molecule, the IC50 in assay [17] was above 10 µM. Also, in assay [9], the inhibition entry was “Dose-dependent effect”. Besides, the inhibition result in assay [11] is “inactive”. The inhibition result in [16] is “Active”.
